Results as given in ChEMBL document CHEMBL1144710, “epigenetic multiple ligands: mixed histone/protein methyltransferase, acetyltransferase, and class III deacetylase (sirtuin) inhibitors” (J Med Chem, 2008).
Active and inactive are the calls of the source. Unless noted, no cut-off for these calls is given here.

Key:
[1] = molecular target: RmtA (Emericella nidulans) (UniProt Q5VLE3); experiment: Inhibition of Aspergillus nidulans RmtA at 90 uM
[2] = test system: U-937; experiment: Inhibition of histone H3K4 methylation in human U937 cells at 50 uM after 24 hrs; format: functional, cell-based
In short: (§1)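 U937 cells treated at 50 µM for 24 h. Histones extracted with Triton buffer, then 0.2 M HCl overnight at 4 °C. 3–10 µg run on 15% SDS-PAGE and immunoblotted with anti-monomethyl-H3K4, monomethyl-H4R3 or dimethyl-H3R17 (1:500, overnight 4 °C), ECL detection. Loading controls: total H4 (H3K4), Ponceau Red (Arg marks).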

[3] = test system: U-937; experiment: Inhibition of histone H4R3 methylation in human U937 cells at 50 uM after 24 hrs; format: functional, cell-based; in short: as §1
[4] = test system: U-937; experiment: Inhibition of histone H3R17 methylation in human U937 cells at 50 uM after 24 hrs; format: functional, cell-based; in short: as §1
[5] = molecular target: RmtA (Emericella nidulans) (UniProt Q5VLE3); experiment: Inhibition of Aspergillus nidulans RmtA at 88.5 uM
In short: (§2)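 Enzyme was GST-RmtA fusion expressed in E. coli BL21 and glutathione-affinity purified (500 ng), preincubated with compound for 15 min at room temperature. Then 20 µg chicken erythrocyte core histones and 0.55 µCi [3H]AdoMet were added, 30 min at 30 °C. Stopped with 25% TCA, filtered, counted by liquid scintillation.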

[6] = molecular target: Protein arginine N-methyltransferase 1 (Homo sapiens) (UniProt Q99873); experiment: Inhibition of human recombinant PRMT1 assessed as nuclear ribonucleoprotein Npl3p methylation at 100 uM
Protein arginine N-methyltransferase 1 (Homo sapiens), sequence (Q99873 whole entry, looked up): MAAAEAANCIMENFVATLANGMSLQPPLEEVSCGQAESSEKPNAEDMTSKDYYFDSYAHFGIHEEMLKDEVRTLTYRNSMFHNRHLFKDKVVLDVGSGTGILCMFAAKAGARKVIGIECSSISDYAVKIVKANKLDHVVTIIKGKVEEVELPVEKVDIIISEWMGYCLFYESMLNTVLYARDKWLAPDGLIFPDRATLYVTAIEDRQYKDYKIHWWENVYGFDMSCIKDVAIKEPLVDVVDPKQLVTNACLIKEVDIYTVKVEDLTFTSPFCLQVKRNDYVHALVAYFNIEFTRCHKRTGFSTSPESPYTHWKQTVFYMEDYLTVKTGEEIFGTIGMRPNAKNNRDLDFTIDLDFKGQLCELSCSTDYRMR
In short: (§3)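 Recombinant enzymes (0.2 µg) with substrate (0.5 µg: Npl3p for PRMT1, PABP1 for CARM1, histone H3 for SET7), 0.5 µM [3H]AdoMet and 100 µM compound in PBS pH 7.4 with 3.3% v/v DMSO, 90 min at 30 °C. Products separated by 10% SDS-PAGE, transferred to PVDF, detected by fluorography on film overnight.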

[7] = molecular target: T1, Histone-arginine methyltransferase CARM1 (Homo sapiens) (UniProt Q86X55); experiment: Inhibition of human recombinant CARM1 assessed as poly(A) binding protein 1 methylation at 100 uM; in short: as §3
T1 sequence (whole entry): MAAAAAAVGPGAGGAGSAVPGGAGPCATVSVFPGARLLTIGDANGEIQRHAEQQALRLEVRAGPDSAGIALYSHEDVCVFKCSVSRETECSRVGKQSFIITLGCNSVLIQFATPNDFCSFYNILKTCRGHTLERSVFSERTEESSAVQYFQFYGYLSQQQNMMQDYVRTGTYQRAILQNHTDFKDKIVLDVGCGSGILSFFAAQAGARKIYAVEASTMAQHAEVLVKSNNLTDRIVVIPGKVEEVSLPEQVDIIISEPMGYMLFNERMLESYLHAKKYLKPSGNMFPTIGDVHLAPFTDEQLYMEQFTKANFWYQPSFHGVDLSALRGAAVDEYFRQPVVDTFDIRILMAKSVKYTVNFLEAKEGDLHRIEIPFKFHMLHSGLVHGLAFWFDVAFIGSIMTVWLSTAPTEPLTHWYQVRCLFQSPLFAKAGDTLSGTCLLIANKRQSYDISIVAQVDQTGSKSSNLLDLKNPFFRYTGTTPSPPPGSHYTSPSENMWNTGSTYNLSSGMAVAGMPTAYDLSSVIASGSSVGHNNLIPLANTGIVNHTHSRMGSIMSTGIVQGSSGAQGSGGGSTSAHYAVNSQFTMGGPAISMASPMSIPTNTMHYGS

[8] = molecular target: T2, Histone-lysine N-methyltransferase SETD7 (Homo sapiens) (UniProt Q8WTS6); experiment: Inhibition of human recombinant SET7 assessed as histone H3 protein methylation at 100 uM; in short: as §3
T2 sequence (whole entry): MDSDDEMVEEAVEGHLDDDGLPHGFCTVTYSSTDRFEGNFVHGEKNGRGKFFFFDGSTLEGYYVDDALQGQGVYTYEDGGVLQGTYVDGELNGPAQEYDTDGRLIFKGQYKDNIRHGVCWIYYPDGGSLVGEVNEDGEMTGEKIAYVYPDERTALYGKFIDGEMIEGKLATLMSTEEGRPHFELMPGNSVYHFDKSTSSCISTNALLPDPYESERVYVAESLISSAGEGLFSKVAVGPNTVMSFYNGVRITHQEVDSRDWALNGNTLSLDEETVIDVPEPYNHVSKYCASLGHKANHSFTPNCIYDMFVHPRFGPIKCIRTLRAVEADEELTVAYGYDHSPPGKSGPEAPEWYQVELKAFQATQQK

[9] = molecular target: RmtA (Emericella nidulans) (UniProt Q5VLE3); experiment: Inhibition of Aspergillus nidulans RmtA at 84.6 uM; in short: as §2
[10] = test system: U-937; experiment: Cell cycle arrest in human U937 cells assessed as accumulation at S/G2 phase at 25 uM after 30 hrs; format: functional, cell-based
In short: (§4)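 U937 cells in RPMI with 10% fetal calf serum, HEPES and glutamine, kept at 200000 cells/mL; treated at 25 µM for 30 h, then the distribution across cell cycle phases was analysed.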

[11] = test system: U-937; experiment: Induction of apoptosis in human U937 cells at 25 uM after 30 hrs; format: functional
In short: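 Apoptosis read as caspase 3 activation by FACS, in U937 cells (RPMI, 10% fetal calf serum, 200000 cells/mL) exposed to 25 µM for 30 h.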

[12] = test system: U-937; experiment: Induction of granulocytic differentiation in human U937 cells assessed as CD11c expression at 5 uM after 30 hrs; format: functional
In short: (§5)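 U937 cells treated for 30 h, then stained with PE-conjugated CD11c (PE mouse IgG1 as control) for 30 min at 4 °C in the dark and resuspended in PBS with PI (0.25 µg/mL). Read-out is percent CD11c-positive/PI-negative cells, with dead PI-positive cells excluded. Coloured compounds limited the top dose to 5 µM or lower.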

[13] = molecular target: RmtA (Emericella nidulans, UniProt Q5VLE3); experiment: Inhibition of Aspergillus nidulans RmtA; in short: as §2
RmtA, sequence (Q5VLE3 whole entry): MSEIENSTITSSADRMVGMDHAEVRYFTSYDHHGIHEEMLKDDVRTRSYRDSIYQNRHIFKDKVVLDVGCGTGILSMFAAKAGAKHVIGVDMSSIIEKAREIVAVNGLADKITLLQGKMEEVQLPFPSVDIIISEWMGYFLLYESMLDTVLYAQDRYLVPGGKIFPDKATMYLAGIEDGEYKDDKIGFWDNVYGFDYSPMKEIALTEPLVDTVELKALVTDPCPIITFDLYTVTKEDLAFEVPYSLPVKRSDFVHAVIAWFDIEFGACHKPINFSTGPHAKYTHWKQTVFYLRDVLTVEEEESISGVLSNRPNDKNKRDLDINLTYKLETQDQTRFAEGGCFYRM

[14] = molecular target: Protein arginine N-methyltransferase 1 (Homo sapiens) (UniProt Q99873); experiment: Inhibition of human recombinant PRMT1 assessed as histone H4 methylation at 50 uM
[15] = test system: U-937; experiment: Inhibition of human p300/CBP in U937 cells at 50 uM assessed as histone H3 acetylation; format: cell-based
In short: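 Source was U937 nuclear extract (10 µg per assay) as p300/CBP HAT, with histone H3 substrate and compound at 50 µM or DMSO control for 90 min. Acetyl-H3 detected by indirect ELISA, quantified against acetylated H3 peptide standard curves, […].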

[16] = molecular target: T3, NAD-dependent protein deacetylase sirtuin-1 (Homo sapiens) (UniProt Q96EB6); experiment: Inhibition of human SIRT1 at 25 uM
T3 sequence (whole entry): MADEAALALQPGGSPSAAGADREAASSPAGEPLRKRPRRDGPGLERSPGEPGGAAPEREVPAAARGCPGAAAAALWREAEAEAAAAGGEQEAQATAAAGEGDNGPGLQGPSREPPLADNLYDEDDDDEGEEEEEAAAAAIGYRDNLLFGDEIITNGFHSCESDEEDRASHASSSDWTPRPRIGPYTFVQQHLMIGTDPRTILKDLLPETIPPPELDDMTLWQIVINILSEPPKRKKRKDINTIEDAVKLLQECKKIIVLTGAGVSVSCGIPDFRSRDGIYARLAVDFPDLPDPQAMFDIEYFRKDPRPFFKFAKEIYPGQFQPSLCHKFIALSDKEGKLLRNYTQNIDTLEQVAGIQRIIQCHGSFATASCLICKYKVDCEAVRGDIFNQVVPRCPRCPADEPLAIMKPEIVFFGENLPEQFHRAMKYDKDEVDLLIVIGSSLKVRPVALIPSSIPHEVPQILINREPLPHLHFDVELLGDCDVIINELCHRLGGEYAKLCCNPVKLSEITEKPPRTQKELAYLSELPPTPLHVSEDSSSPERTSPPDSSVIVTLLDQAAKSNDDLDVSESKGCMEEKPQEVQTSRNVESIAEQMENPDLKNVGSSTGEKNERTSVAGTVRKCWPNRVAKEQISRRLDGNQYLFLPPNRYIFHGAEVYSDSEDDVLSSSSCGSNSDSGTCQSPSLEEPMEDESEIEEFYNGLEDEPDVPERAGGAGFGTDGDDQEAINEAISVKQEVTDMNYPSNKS
In short: (§6)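 Fluorescent two-stage assay. SIRT1 (1 U/well) or SIRT2 (5 U/well) with Fluor de Lys-SIRT1/2 substrate, NAD+ and compound at 25 µM, 37 °C for 2 h. Developer II containing nicotinamide then stopped the reaction and generated signal, read at ex 360/em 460 nm.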

[17] = molecular target: T4, NAD-dependent protein deacetylase sirtuin-2 (Homo sapiens) (UniProt Q8IXJ6); experiment: Inhibition of human SIRT2 at 25 uM; in short: as §6
T4 sequence (whole entry): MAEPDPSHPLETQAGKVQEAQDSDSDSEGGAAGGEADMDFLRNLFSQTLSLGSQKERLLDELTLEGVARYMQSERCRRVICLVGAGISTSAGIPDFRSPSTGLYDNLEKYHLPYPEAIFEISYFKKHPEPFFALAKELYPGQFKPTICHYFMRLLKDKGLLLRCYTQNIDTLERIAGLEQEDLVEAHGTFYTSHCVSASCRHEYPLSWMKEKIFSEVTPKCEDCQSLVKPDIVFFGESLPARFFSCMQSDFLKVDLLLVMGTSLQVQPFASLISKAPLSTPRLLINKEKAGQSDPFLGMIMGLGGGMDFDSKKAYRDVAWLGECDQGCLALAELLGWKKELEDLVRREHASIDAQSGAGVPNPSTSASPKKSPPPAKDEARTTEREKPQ

[18] = test system: U-937; experiment: Cell cycle arrest in human U937 cells assessed as accumulation at G1/G2 phase at 25 uM after 30 hrs; format: functional, cell-based; in short: as §4
[19] = test system: U-937; experiment: Induction of granulocytic differentiation in human U937 cells assessed as CD11c expression at 1 uM after 30 hrs; format: functional; in short: as §5
[20] = molecular target: RmtA (Emericella nidulans) (UniProt Q5VLE3); experiment: Inhibition of Aspergillus nidulans RmtA at 77 uM
[21] = molecular target: RmtA (Emericella nidulans) (UniProt Q5VLE3); experiment: Inhibition of Aspergillus nidulans RmtA at 91.8 uM; in short: as §2
[22] = molecular target: RmtA (Emericella nidulans) (UniProt Q5VLE3); experiment: Inhibition of Aspergillus nidulans RmtA at 70.4 uM; in short: as §2
[23] = molecular target: RmtA (Emericella nidulans) (UniProt Q5VLE3); experiment: Inhibition of Aspergillus nidulans RmtA at 89.4 uM
[24] = test system: U-937; experiment: Induction of cell cycle arrest in human U937 cells at 25 uM after 30 hrs; format: functional, cell-based; in short: as §4
[25] = test system: U-937; experiment: Induction of granulocytic differentiation in human U937 cells assessed as CD11c expression at 25 uM after 30 hrs; format: functional; in short: as §5

RmtA (Emericella nidulans), sequence (Q5VLE3 as listed by the source): as the sequence (Q5VLE3 whole entry) above

Compound | Activity [2] | Activity [3] | Activity [4] | Activity [6] | Activity [7] | Activity [8] | Activity [11] [%] | other results
O=C(c1cc(Br)c(O)c(Br)c1)c1cc(Br)c(O)c(Br)c1 | Active | Active | Active |  |  |  |  | inhibition [1]: 0%
O=C1/C(=C/c2ccc(O)c(Br)c2)CSC/C1=C\c1ccc(O)c(Br)c1 | Active | Active | Active | inactive | Active | inactive |  | inhibition [5]: 0%
CN1C2CCC1/C(=C\c1ccc(O)c(Br)c1)C(=O)/C2=C/c1ccc(O)c(Br)c1 | Active | Active | Active |  |  |  |  | inhibition [9]: 0%
O=C1/C(=C/c2cc(Br)c(O)c(Br)c2)CSC/C1=C\c1cc(Br)c(O)c(Br)c1 | Active | Active | Active | Active | Active | Active | 40.7 | Activity [10]: Active; Activity [12]: 9.1%; IC50 [13]: 45 µM; inhibition [14]: 73%; inhibition [15]: 69%; inhibition [16]: 54%; inhibition [17]: 59%
O=C(/C=C/c1cc(Br)c(O)c(Br)c1)c1cccc(C(=O)/C=C/c2cc(Br)c(O)c(Br)c2)c1 | Active | Active | Active | Active | Active | Active | 42.6 | Activity [18]: Active; Activity [19]: 38.8%; IC50 [13]: 10 µM; inhibition [14]: 60%; inhibition [15]: 83%; inhibition [16]: 73%; inhibition [17]: 48%
O=C1/C(=C/c2ccc(O)c(Br)c2)CN(Cc2ccccc2)C/C1=C\c1ccc(O)c(Br)c1 | Active | Active | Active | inactive | Active | inactive |  | inhibition [20]: 0%
CC(C)(C(=O)/C=C/c1ccc(O)c(Br)c1)C(=O)/C=C/c1ccc(O)c(Br)c1 |  | Active | Active |  |  |  |  | inhibition [21]: 0%
O=C(Nc1cc(Br)c(O)c(Br)c1)c1ccc(C(=O)Nc2cc(Br)c(O)c(Br)c2)cc1 |  | Active | Active |  |  |  |  | inhibition [22]: 0%
O=C1/C(=C/c2ccc(O)c(Br)c2)CCCC/C1=C\c1ccc(O)c(Br)c1 | Active | Active | Active | inactive | Active | inactive |  | inhibition [23]: 0%
COc1cc(/C=C/C(=O)CC(=O)/C=C/c2ccc(O)c(OC)c2)ccc1O [CURCUMIN] |  |  |  |  |  |  | 8.5 | Activity [24]: inactive; Activity [12]: 25.3%; Activity [25]: 25%
